Test results taken from PubChem BioAssay.
A number with no mark means an inactive call.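 The calls were made as follows: active = growth inhibition above 25% in both replicates, a cutoff set 3 SD above the mean; inconclusive = above 25% in only one replicate; inactive = the rest.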

test: OD615 S. cerevisiae growth inhibition, permissive medium, pilot counter-assay, permissive growth control for S. cerevisiae lifespan shortening project (AID 705); settings: OD615, 24 h, at 10 µM, hits give high values
Method in brief: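 Material: engineered DeaD yeast; Compound: one dose 10 µM, DMSO 0.25% final; Detection: absorbance (optical density) at 615 nm; Buffer or medium: permissive raffinose/galactose medium; Timing: 24 h exposure, 30 °C.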

| SMILES | growth inhibition |
| --- | --- |
| CCCCCn1c(=O)[nH]c2cc(C(=O)NCc3ccc4c(c3)OCO4)ccc2c1=O | -12.1% |
| O=C(C1=C(O)C(=O)N(CCc2ccccc2)C1c1cccnc1)c1ccco1 (stereo not given) | -23.9% |
| Cc1ccc2c(c1)c(C)c(C)n2CC(O)Cn1nc(C)cc1C (stereo not given) | -13% |
| CCOC(=O)N1CCC(NC(=O)C(Cc2ccccc2)NC(=O)C2CCCCC2)CC1 (stereo not given) | -1.7% |
| c1coc(CNc2nc3sc4c(c3c3ncnn23)CCCC4)c1 | -19.5% |
| COc1ccc(N2CCN(CCNC(=O)c3ccc(NC(=O)C4CCCO4)cc3)CC2)cc1 (stereo not given) | -14% |
| Cc1cc(C)n(-c2cc(=O)n(C)c(=O)n2C)n1 | 1.39% |
| Cc1ccnc(Sc2nc3c(c(=O)[nH]c(=O)n3C)n2CCCc2ccccc2)n1 | -17.7% |
| Cc1ccc(Cn2c(Sc3nccc(C)n3)nc3c2c(=O)[nH]c(=O)n3C)cc1 | -22.6% |
| Cc1ccc(CNC(=O)CCS(=O)(=O)c2cccc3nonc23)cc1 | 8.16% |
| CCC(=O)Nc1cc(C)c(NC(=O)c2ccco2)cn1 | -18.1% |
| CNC(=O)c1ccc(-c2sc3nc(N4CCOCC4)c4c(c3c2N)CCCC4)o1 | 0.875% |
| CC(=O)NCC(=O)N(c1c(C)n(C)n(-c2ccccc2)c1=O)C1(C(=O)NC2CCCC2)CCCCC1 | 10% |
| CCN(CC)S(=O)(=O)c1cc(Br)ccc1OC | 9.34% |
| Cc1ccc(S(=O)(=O)N2CCC(C(=O)N[C@@H](C)C(=O)NCC3CCCO3)CC2)cc1 (stereo not given in full) | -19.6% |
| COc1ccc(C2C3=C(CC(C)(C)CC3=O)Nc3n[nH]c(C)c32)cc1 (stereo not given) | -9.23% |
| O=C(Nc1nnc(C2CC2)o1)c1ccc(S(=O)(=O)N2CCCc3ccccc32)cc1 | -18.1% |
| C=CCNC(=O)c1ccc2c(c1)nnn2C | -16% |
| COc1ccc(CNc2oc(COc3ccccc3)nc2C#N)cc1 | -9.65% |
| N#C/C(=C1\CCCN1)c1ccc2ccccc2n1 | 1.03% |

| SMILES | growth inhibition |
| --- | --- |
| OCC1(c2cc(C(F)(F)F)n[nH]2)CCCCC1 | 5.65% |
| O=C(OCC(=O)N1CCN(C(=O)c2ccco2)CC1)C1=COCCO1 | -9.26% |
| COc1ccc(Nc2ncnc3c2cnn3Cc2ccccc2)cc1 | -28.7% |
| CCCSc1nc(N)c2c3c(sc2n1)CN(C)CC3 | -25% |
| CC(NC(=O)C(C)(C)C)c1nc2ccccc2n1C (stereo not given) | 5.72% |
| CC1CN(C(=O)c2ccccc2C(=O)c2ncc[nH]2)CC(C)O1 (stereo not given) | -19.6% |
| S=c1nc(-c2ccccc2)n(CCN2CCOCC2)c2c1CCCC2 | -2.79% |
| CCCCCCn1c(SCC(=O)c2ccccc2)nc2c1c(=O)[nH]c(=O)n2C | -4.82% |
| COCC(=O)NCc1nc2ccccc2[nH]1 | -12.6% |
| COC(=O)CCC(=O)Oc1ccc(OC(=O)CCC(=O)OC)cc1 | 7.12% |
| CC1Cc2ccccc2N1C(=O)CCS(=O)(=O)c1cccc2nonc12 (stereo not given) | 8.09% |
| O=C(CN1CCN(c2ccccn2)CC1)Nc1cccc(C(F)(F)F)c1 | -3.17% |
| CCN(CC)C(=O)c1cn(CC)c(=O)c2cc(OC)c(OC)cc12 | -18.9% |
| CC1(C)Cc2c(sc3c2c(=N)n(Cc2ccco2)c(=O)n3CC(=O)Nc2cccc(Cl)c2)CO1 | -9.23% |
| CCCCCn1c(=O)[nH]c2cc(C(=O)NCCCN(CC)CC)ccc2c1=O | -20.8% |
| CCOC(=O)C1CCN(C(=O)c2ccc(NC(=O)C3CCCO3)cc2)CC1 (stereo not given) | -14.9% |
| Cc1sc(NC(=O)c2ccco2)c(C(c2cccnc2)N2CCN(c3ccc(F)cc3)CC2)c1C (stereo not given) | -8.72% |
| CCN(CC)S(=O)(=O)c1ccc(NC(=O)Cn2c(=O)oc3ccccc32)cc1 | -12.3% |
| c1ccc(Nc2nc(N3CCCCC3)nc(N3CCNCC3)n2)cc1 | -9.86% |
| Nc1ncnc2c1ncn2C1CCC(CO)C(O)C1 (stereo not given) | 3.96% |
